# Screens (PubChem)
# Sampled rows, rich in hits. Any-hit rate of the full collection: about 1.9%.
# SR-BI HDL uptake: inhibitors of mouse SR-BI mediated HDL lipid uptake | ldlA[mSR-BI] CHO cells, DiI-HDL uptake fluorescence, 3 h | inhibition, % at 12.5 µM | 0.96% of 320,000 active | AID 488896;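 active means mean replicate inhibition of at least 70% and a set share of replicates each scoring 70 or more; inconclusive means meets just one of the two criteria; inactive means fails both criteria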;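 further: 0% = median of neutral control wells and 100% = median of positive control wells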
# Neddylation inh: inhibitors of human cullin neddylation | P61081+Q13564 | TR-FRET cullin neddylation, biochemical | inhibition, % at 25 µM | 0.58% of 360,000 active; in the data active means inhibition above about 36%
# Target sequence (P61081 whole entry, looked up): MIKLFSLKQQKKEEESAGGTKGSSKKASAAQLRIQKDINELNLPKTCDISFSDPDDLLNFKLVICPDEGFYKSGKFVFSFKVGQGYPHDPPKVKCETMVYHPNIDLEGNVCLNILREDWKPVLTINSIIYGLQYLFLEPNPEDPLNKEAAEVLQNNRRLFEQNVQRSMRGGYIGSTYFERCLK
# Target sequence (Q13564 whole entry, looked up): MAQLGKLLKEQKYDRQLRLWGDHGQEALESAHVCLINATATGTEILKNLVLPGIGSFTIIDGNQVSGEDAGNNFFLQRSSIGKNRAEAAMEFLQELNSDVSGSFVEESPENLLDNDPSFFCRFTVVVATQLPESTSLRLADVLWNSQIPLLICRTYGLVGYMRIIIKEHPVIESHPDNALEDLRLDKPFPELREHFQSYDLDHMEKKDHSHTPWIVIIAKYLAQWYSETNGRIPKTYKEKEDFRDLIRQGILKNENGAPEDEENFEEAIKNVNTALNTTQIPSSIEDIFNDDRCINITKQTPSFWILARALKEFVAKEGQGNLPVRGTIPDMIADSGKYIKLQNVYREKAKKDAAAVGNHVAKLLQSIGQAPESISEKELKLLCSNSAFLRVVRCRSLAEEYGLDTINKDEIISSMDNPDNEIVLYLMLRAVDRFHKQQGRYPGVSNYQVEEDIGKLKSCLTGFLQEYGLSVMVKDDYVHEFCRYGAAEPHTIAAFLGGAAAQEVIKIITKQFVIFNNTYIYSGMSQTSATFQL
# SR-BI uptake up: enhances SR-BI lipid uptake from DiI-HDL | 0.096% of 320,000 active | CHO ldlA[mSR-BI] cells, DiI-HDL uptake fluorescence, 3 h; 100 = double the neutral-control signal | activation, % at 12.5 µM;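 active means mean replicate activation of at least 60% and every replicate at or above 60%; inconclusive means mean or all-replicate condition met, but not both; inactive means mean below 60% and not all replicates reaching 60%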;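 further: 0% = median plate neutral-control signal and 100% = twice that signal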
#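 Material – SR-BI-overexpressing, LDLR-lacking CHO cells · Medium – BSA-supplemented, HEPES-buffered Ham's F12, pH 7.4 · Doses – single concentration · Times – compound with DiI-HDL co-incubation, 3 h at 37 °C · Measured by – bottom-read fluorescence, 550/595 nm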
# UBC13 polyUb: human UBC13 polyubiquitination inhibition; UBC13 polyubiquitin chain formation, TR-FRET; AID 485273; 0.47% of 330,000 active; inhibition, % at 20 µM; in the data active means inhibition above about 45%, passing the limit was not always enough; inconclusive means no clear call, values can overlap the other calls
# DiI quench: DiI fluorescence quenching in cell-free counter-screen; shares compounds with SR-BI HDL uptake; cell-free DiI-HDL fluorescence quenching, 30 min; AC50, µM (highest dose often 35 µM), inactives show at the highest dose activity change, negative = quenching; 20% of 470 active; AID 540326;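 active means quenching, a falling signal, with AC50 below a set limit tied to the top valid dose, actives reach about 32 µM in these data; inconclusive means no clear call, values can overlap the other calls; inactive means rising signal, and the rest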
# * marks the source's active call; other numbers are inactive results; i = inactive; ? = inconclusive; . = no result shown.
SMILES,SR-BI HDL uptake,Neddylation inh,SR-BI uptake up,UBC13 polyUb,DiI quench
COc1cccc(NC(=S)N(CCC(C)C)C2CCN(C(C)=O)CC2)c1,10,0,-10,0,.
CC(=O)c1cccc(NC(=O)c2cc(-c3ccco3)nc3ccccc23)c1,.,14,.,6,.
CCC(C)Sc1ccc(-c2nc3cnccn3c2NC2CCCCC2)cc1 (stereo not given),63,-5,-63,39,.
Cc1cc(C)c(C)c(S(=O)(=O)N2CCN(CC(=O)NC(=O)NCc3ccccc3)CC2)c1C,74*,-3,-74,3,1%
Oc1csc(Cc2nc(-c3ccc4ccccc4c3)cs2)n1,?,10,-70,0,16µM*
Cc1ccc(-c2sc(-c3ccccc3)nc2CC(=O)Nc2ccccc2F)cc1,77*,-29,-77,5,5%
CN(Cc1ccccc1N1CCCC1)C(=O)c1cc2cc(Cl)ccc2o1,70*,-17,-70,9,-9%
Nc1ccccc1C(=O)Nc1cccc(C(=O)O)c1,-11,31,11,9,.
Cc1c(C(=O)N2CC3(CC(c4cccc(NC(=O)CC(c5ccccc5)c5ccccc5)c4)=NO3)C[C@@H]2C(N)=O)cc([N+](=O)[O-])cc1[N+](=O)[O-] (stereo not given in full),14,-17,-14,-26,i
Cc1ccc(S(=O)(=O)N2CCSCCSCCSCCSCC2)cc1,-21,-1,21,.,.
O=C(CCNS(=O)(=O)c1cccc(C(F)(F)F)c1)NCc1ccco1,-13,-19,13,-5,.
CSc1nccc(-c2sc(SC)c(C#N)c2-c2ccccc2)n1,84*,.,-84,27,-3%
COc1cccc(CC(NC(C)=O)C(=O)NC2CCN(c3nc(C)cc(C)c3C#N)CC2)c1 (stereo not given),37,30,-37,0,.
CCOC(=O)/C=c1/s/c(=C\c2c(OC)ccc3ccccc23)c(=O)n1CC(=O)NCC1CCCO1 (stereo not given),-286,19,?,.,.
CCOC(=O)/C(=N\Nc1ccc(C(C)=O)cc1)c1csc(Nc2ccccc2)n1,51,16,-51,-6,.
O=C(N[C@@H]1C/C=C\C[C@H](CC(=O)N(CCO)Cc2ccccc2)C(=O)N[C@@H](Cc2ccccc2)COC1=O)OCC1c2ccccc2-c2ccccc21,46,-14,-46,-3,.
O=C(Nc1ccn(Cc2c(F)c(F)c(F)c(F)c2F)n1)c1ccc(COc2ccccc2Cl)cc1,73*,14,-73,-7,-1%
COc1ccc2c(c1)-c1c(sn(-c3ccc(OC)c(OC)c3)c1=S)C(C)(C)N2,108*,-9,-108,-8,3.1µM*
COC(=O)C1(C(=O)OC)c2ccccc2N(S(=O)(=O)c2ccc(C)cc2)C1CC(=O)c1ccccc1 (stereo not given),.,-3,.,.,.
CCCN1CCC2(CC1)C(C#N)=C(N)Oc1c2sc2nc(C)cc(C)c12,-17,-6,17,-5,.
CSc1ccccc1NC(=O)CN(C)C(C)C(=O)NCc1ccc2c(c1)OCO2 (stereo not given),-8,11,8,0,.
Cc1nnc(SCC2=C(C(=O)O)N3C(=O)C(NC(=O)COc4ccccc4)C3SC2)s1 (stereo not given),-8,8,8,0,.
Cc1ccc(NC(=O)CSc2nnc([C@H](C)NC(=O)OC(C)(C)C)o2)c(C)c1,73*,2,-73,-4,0%
CC(=O)c1ccc(N2CCN(C(=O)/C=C/c3ccc(S(=O)(=O)NCc4ccco4)cc3)CC2)cc1,88*,3,-88,-10,-3%
COc1ccc(N(CC(=O)NC2CCCC2)C(=O)Cn2nnc(-c3ccc(OC)c(OC)c3)n2)cc1,80*,3,-80,-3,-4%
SMILES,SR-BI HDL uptake,Neddylation inh,SR-BI uptake up,UBC13 polyUb,DiI quench
Cc1cc(C)nc(N2CCC(C(=O)N3CCN(c4cc(Cl)ccc4C)CC3)CC2)n1,102*,10,-103,11,-2%
CCOc1ccc(NC(=O)CN(C)C(=O)c2c(-c3ccccc3Cl)noc2C)cc1OCC,64,14,-64,2,.
O=C(NCCC1CCCCN1S(=O)(=O)c1cccs1)C(=O)Nc1cccc(F)c1 (stereo not given),29,2,-29,-5,.
COCCN(C(=O)COC(=O)c1cccc2ccccc12)c1c(N)n(Cc2ccccc2)c(=O)[nH]c1=O,-2,-8,2,-1,.
O=C(OCCNc1ncc(C(F)(F)F)cc1Cl)c1ccc(S(=O)(=O)N2CCOCC2)cc1,81*,-5,-81,0,1%
N#Cc1ccc(COC(=O)c2cnc(Cl)c(Cl)c2)cc1,-8,-58,8,6,.
COc1cc(/C=C/C(=O)OCC(=O)c2ccc[nH]2)cc(OC)c1OC,?,17,-74,-3,-2%
O=C(Nc1ccccc1Br)c1ccc(N2CCCC2=O)cc1,34,5,-34,-1,.
O=C(CN1CCN(c2ncc(C(F)(F)F)cc2Cl)CC1)NCCNc1ncc(C(F)(F)F)cc1Cl,75*,-4,-75,2,-1%
COc1ccc(/C=N/NC(=O)c2cc3c(ccc4ccccc43)o2)cc1OC,-7,.,7,14,.
O=C1NCCOC(=O)[C@H](Cc2ccc(F)cc2)C/C=C\C[C@@H]1CC(=O)N(CCO)Cc1ccccc1,-9,-11,9,9,-3%
COCCN(C(=O)COC(=O)c1ccccc1Nc1ccccc1)c1c(N)n(Cc2ccccc2)c(=O)[nH]c1=O,74*,14,-74,11,4%
O=C1OC(Sc2ccccc2)(c2ccccc2)c2ccccc21 (stereo not given),26,7,-26,.,.
CC(CCc1ccccc1)NC(=O)C1CCN(C(=O)c2sccc2-n2cccc2)CC1 (stereo not given),88*,4,-88,-4,-3%
O=C(Nc1cccc(Cl)c1)Nc1sccc1-c1nc2ccccc2s1,106*,.,-106,1,11%
Cc1ccc(C(=O)Nc2nc3ccc(S(C)(=O)=O)cc3s2)s1,24,-316,-24,14,.
COc1cc(NC(=O)c2ccco2)c(OC)cc1NC(=O)Nc1ccc(Cl)cc1,100*,.,-100,-8,5.1µM*
COC(=O)C(C)n1cnc2c(nnn2-c2cccc(OC)c2)c1=O (stereo not given),-10,15,10,3,.
Cc1ccc(S(=O)(=O)N2C[C@H]3C(=O)C[C@@H](c4ccccc4)N(S(=O)(=O)c4ccc(C)cc4)[C@H]3C[C@H]2c2cccs2)cc1,.,-23,.,.,.
CCc1ccc(OCC(=O)N/N=C/c2cc([N+](=O)[O-])ccc2N2CCOCC2)cc1,65,-20,-65,-1,.
